Screening results from PubChem.
Shown are actives, neighbours in structure and some others; about 1.9% of the full set was active somewhere.
PglD DTNB: inhibitors of Campylobacter jejuni PglD acetyltransferase; purified PglD enzyme, DTNB colorimetric CoA detection; inhibition, % at 12.5 µM; 360,000 compounds, 0.098% hits; AID 602405; in the data active = inhibition above about 16%, passing the limit was not always enough
Cneo AK release: Cryptococcus neoformans lysis via adenylate kinase release | C. neoformans lysis, adenylate kinase release luminescence, 4 h; normalised: neutral wells 0, clomiphene wells 100 | lysis activity, % at 15 µM | 360,000 compounds, 0.2% hits;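 active = mean lysis activity across replicates of at least 80%, whatever share of replicates individually reach that level; inactive = mean lysis activity below 80%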
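Test system: log-phase Cryptococcus neoformans yeast cells. Input: 5 × 10^6 yeast cells/mL. Medium: fresh YPD growth medium. Doses: single dose. Incubation: static 4 h at 37 °C with compound, 1 h detection. Measured by: luminescent adenylate kinase detection reagent. Read-out: signal increase indicating cell lysis. Benchmarks: Clomiphene.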
rRNA inh HTS: inhibitors of bacterial rRNA selective over humanized ribosomes; E. coli WT GFP vs humanized-ribosome RFP mutants, fluorescence, 24 h; hits give low values; DMSO median 0, no signal -100; AID 720706; 350,000 compounds, 1.6% hits; GFP signal change (wild-type ribosome), % (test concentration not listed);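 active = significant combined selectivity score with lowered wild-type GFP, culture density cut under 30%, mutant RFP and density less affected; inactive = any of these conditions unmet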
RAD52 anneal inh: inhibitors of human RAD52 DNA annealing; P43351; recombinant RAD52 DNA annealing, FRET fluorescence; inhibition, % at 18.7 µM; 360,000 compounds, 0.46% hits; AID 651710;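 active = every replicate showing at least 50% inhibition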
RAD54 inh: inhibitors of human RAD54 branch migration. RAD54 Holliday junction branch migration, FAM/BHQ fluorescence. inhibition, % at 10.4 µM. 360,000 compounds, 0.14% hits;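 active = mean normalized replicate activity at least 40 and at least half of replicates scoring 40 or more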;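 note: 0% = median of neutral control wells and 100% = median of positive control wells; inhibitors cause a drop in the FAM fluorescence signal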
Target sequence (Q92698 whole entry, looked up): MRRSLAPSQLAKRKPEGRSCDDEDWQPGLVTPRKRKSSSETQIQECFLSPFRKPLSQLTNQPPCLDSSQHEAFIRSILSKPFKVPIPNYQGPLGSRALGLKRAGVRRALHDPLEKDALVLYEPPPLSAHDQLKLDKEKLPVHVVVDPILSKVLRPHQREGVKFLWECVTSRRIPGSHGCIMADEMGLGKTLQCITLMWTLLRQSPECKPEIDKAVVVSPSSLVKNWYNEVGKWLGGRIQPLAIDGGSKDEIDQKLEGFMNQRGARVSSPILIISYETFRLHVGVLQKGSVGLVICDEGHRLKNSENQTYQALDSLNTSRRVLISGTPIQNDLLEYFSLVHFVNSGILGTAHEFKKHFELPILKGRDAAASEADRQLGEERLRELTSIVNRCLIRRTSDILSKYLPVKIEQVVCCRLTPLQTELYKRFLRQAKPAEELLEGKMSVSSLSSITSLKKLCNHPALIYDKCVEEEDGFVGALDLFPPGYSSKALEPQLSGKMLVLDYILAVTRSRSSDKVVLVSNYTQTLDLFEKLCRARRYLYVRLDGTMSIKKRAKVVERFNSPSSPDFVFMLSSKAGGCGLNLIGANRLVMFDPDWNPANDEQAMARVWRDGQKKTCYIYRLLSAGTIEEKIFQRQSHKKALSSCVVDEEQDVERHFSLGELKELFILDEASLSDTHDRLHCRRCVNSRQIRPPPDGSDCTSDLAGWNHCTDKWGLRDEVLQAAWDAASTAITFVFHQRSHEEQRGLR
The depositor's hits bear a star; . = no result shown; ! = a repeat was not active.

SMILES	PglD DTNB	Cneo AK release	rRNA inh HTS	RAD52 anneal inh	RAD54 inh
COc1ccc2c3c(n(C)c2c1)[C@H](CO)N(C(=O)c1ccccc1)CC31CN(C(=O)c2ccccc2)C1	.	.	-5.3	4.4	.
COc1ccc2c(c1)C(c1ccc(N3CCOCC3)cc1)=NNC(c1cccnc1)=N2	.	.	-17.1*	-14.3	.
C[C@H]1CN([C@@H](C)CO)C(=O)c2cc(C#CC3CCCC3)cnc2O[C@@H]1CN(C)S(C)(=O)=O	7.2	-0.7	2.7	-0.2	5.5
CC(C)NC(=O)Nc1ccc2c(c1)C(=O)N([C@H](C)CO)C[C@H](C)[C@@H](CN(C)C(=O)NC(C)C)OCCCC[C@H](C)O2	0.4	113.5*	4.2	19.8	-3.7
Cc1cccc(S(=O)(=O)N2C[C@@H]3N[C@H](C2)C3c2ccc(-c3cccc(C#N)c3)cc2)c1 (some centres not stated)	.	.	-3.0	53.6*!	.
CCC(=O)N(C)C[C@@H]1Oc2cc(C#Cc3ccncc3)ccc2S(=O)(=O)N([C@@H](C)CO)C[C@H]1C	3.5	-1.1	0.8	6.1	-3.1
COc1ccc2nc(SCC(=O)NCc3ccccc3)[nH]c2c1	-2.9	-0.1	-12.8	-11.2	1.1
Cc1ccccc1CN(C)CC(=O)Nc1cccc(S(=O)(=O)N(C)c2ccccc2)c1	.	.	-20.6*	-35.6	.
CN(C)CC(=O)N[C@@H]1CC[C@H](CCNS(=O)(=O)c2ccccc2)O[C@@H]1CO	-1.7	-0.5	2.1	1.2	2.0
O=C(C[C@H]1C[C@H]2c3cc(NC(=O)NC4CCCC4)ccc3O[C@H]2[C@@H](CO)O1)NCc1ccccc1	1.0	7.5	4.1	0.5	-8.5
COc1ccc(S(=O)(=O)Nc2ccc3c(c2)C(=O)N([C@H](C)CO)C[C@H](C)[C@H](CN(C)S(=O)(=O)c2ccc(C)cc2)OCCCC[C@H](C)O3)cc1	-9.1	1.6	1.1	-30.2	-7.5
Fc1ccc(NC(=S)NCc2cccnc2)cc1	.	.	8.4	-2.9	.
CCOC(=O)Cc1nnc(NC(=O)CSc2ccccc2)s1	-262.1	-2.2	.	.	-4.0
O=C(NCCc1ccccc1)c1ccc2c(c1)N(Cc1ccccc1)C(=O)CS2=O (configuration not stated)	-1.1	-3.0	-14.8	-8.6	0.8
Cc1ccc(CSCC(=O)NCc2ccc3c(c2)OCO3)cc1	.	.	-22.7*	-21.3	.
Cc1cccc(S(=O)(=O)N2C[C@@H]3N[C@H](C2)C3c2ccc(-c3ccccc3F)cc2)c1 (some centres not stated)	.	.	-59.6	80.3*!	.
C[C@H]1CN([C@@H](C)CO)C(=O)c2cc(NS(=O)(=O)c3cn(C)cn3)ccc2O[C@@H]1CN(C)C(=O)Nc1ccc(C(F)(F)F)cc1	-2.9	3.2	-6.7	-3.3	2.6
O=C(NCCN1CCCCC1)[C@@H]1N[C@@H]2c3ccc(-c4ccncc4)c(=O)n3C[C@@H]2[C@H]1CO	2.0	102.6*	2.2	10.3	-4.9
CCCC#Cc1cnc2c(c1)C(=O)N([C@@H](C)CO)C[C@H](C)[C@H](CN(C)C(=O)Nc1cccc(F)c1)O2	-0.7	88.4*	-1.9	-6.1	1.6
Cc1ccc(-c2ccc(C3[C@@H]4CN(S(=O)(=O)c5ccc(C)cc5)C[C@H]3N4)cc2)cc1 (some centres not stated)	.	.	-54.8	73.7*	.
CC(C)C(=O)Nc1ncc(Cc2ccc(Cl)cc2)s1	.	.	-27.5*	-19.5	.
CCCOc1ccc(C(=O)NNC(=S)NC(=O)c2ccco2)cc1	.	.	-47.8*	-15.6	.
CCS(=O)(=O)N1CCC2(CC1)CN(S(=O)(=O)c1cccc(OC)c1)[C@@H](CO)c1[nH]c3cc(OC)ccc3c12	.	.	-6.1	20.9	.
CO[C@H]1CN(C)C(=O)c2ccc(NC(C)=O)cc2OC[C@H](C)N(C(=O)c2ccc(F)cc2)C[C@H]1C	0.5	-0.9	-2.2	8.5	-10.6
C=C(C)Cn1c(=O)c2c(nc3n2CCCN3Cc2ccccc2)n(C)c1=O	2.1	-1.6	-28.5*	-14.0	-0.1
SMILES	PglD DTNB	Cneo AK release	rRNA inh HTS	RAD52 anneal inh	RAD54 inh
O=C(Oc1cccc(OC(=O)c2ccco2)c1)c1ccco1	-0.5	0.2	-22.9*	-5.5	-8.6
N#CC1=C2SCC(O)(c3ccccc3)N2C(=O)CC1c1cccs1 (configuration not stated)	-1.9	-2.2	-37.2*	8.3	-7.9
O=C(NC[C@@H]1[C@H](c2ccccc2)[C@@H](CO)N1C(=O)Cc1cccnc1)C1CCC1	0.4	84.2*	2.6	.	0.6
CC(C)NC(=O)N(C)C[C@@H]1Oc2ccc(N(C)C)cc2CC(=O)N(C)C[C@@H]1C	.	.	-0.4	.	.
CCCNC(=O)C[C@H]1CC[C@H]2[C@@H](COc3ccc(NC(=O)COC)cc3C(=O)N2C)O1	-0.5	1.9	.	.	-13.1
C[C@H]1CN([C@@H](C)CO)S(=O)(=O)c2ccc(C#Cc3ccccn3)cc2O[C@@H]1CN(C)Cc1ccccc1	0.9	107.0*	-9.2	-105.9	-6.1
COc1ccc(C2SCC(=O)N2CC23CC4CC(CC(C4)C2)C3)cc1 (configuration not stated)	-9.7	1.7	-24.9*	-9.6	-2.8
C/C=C/c1ccc([C@H]2[C@@H](CO)N(C(=O)NCCC)[C@H]2CNC(=O)C2CCC2)cc1	.	.	-6.6	-11.3	.
CC(C)NC(=O)Nc1ccc2c(c1)C(=O)N([C@@H](C)CO)C[C@@H](C)[C@H](CN(C)C(=O)c1ccncc1)OCCCC[C@H](C)O2	-2.9	114.5*	1.7	2.3	1.3
COCC(=O)N1[C@@H](CO)[C@@H](c2ccccc2)C12CN(C(=O)Cc1ccccn1)C2	.	.	10.1	-343.7	.
C[C@@H]1CN(C)C(=O)c2cccc(N(C)C)c2O[C@H]1CN(C)C	.	.	3.0	.	.
Cc1cc(/C=C(/C#N)C(=O)Nc2ccccc2)c(C)n1-c1cccnc1	-2.6	-3.1	-4.4	-29.1	17.7
CN(C(=O)c1ccc(NC(=O)Cc2cccc(NC(=O)C3CCN(C(=O)CCc4ccccc4)CC3)c2)cc1)C1CC1	.	.	0.7	-14.4	.
Cc1cc(SCc2ccc(Cl)cc2Cl)nc(=O)[nH]1	-1.0	1.2	-30.7*	-36.8	-2.3
C[C@H]1CN(C)C(=O)c2cc(N(C)C)ccc2O[C@@H]1CN(C)C(=O)OC(C)(C)C	.	.	-1.2	.	.
CCN1CCN(c2nc3ccccc3n3cnnc23)CC1	.	.	9.6	-11.4	.
COc1ccc(NS(=O)(=O)c2cc(NC(=O)CCSc3ccccc3)ccc2OC)cc1	-0.2	0.4	.	.	-5.9
COc1cc(CCN(C(=O)c2cc3ccccc3[nH]2)C(C)c2nc3ccccc3[nH]2)cc(OC)c1 (configuration not stated)	-5.3	20.7	-16.2	-2.8	-9.3
COc1ccc(CCN2C(=O)CC(C(N)=O)SC2=Nc2ccccc2)cc1 (configuration not stated)	-35.5	-0.4	-27.2*	-10.5	-10.5
CO[C@H]1CN(C)C(=O)c2cc(NC(=O)c3ccc4c(c3)OCO4)ccc2OC[C@@H](C)NC[C@H]1C	1.1	-4.1	1.1	3.4	1.8
Cc1sc2ncnc(Sc3ccccc3C(=O)Nc3ccc(Br)cc3)c2c1C	4.5	4.1	.	6.6	-3.9
O=[N+]([O-])c1ccc(C[n+]2cc(-c3ccc(Cl)c(Cl)c3)n3c2CCCCC3)cc1	.	.	-49.0*	7.2	.
Cc1ccc(S(=O)(=O)/N=C(/Nc2c(C)cccc2C)c2ccccc2)cc1	-1.5	0.0	-35.7*	-4.2	8.0
